Experimental data reported in article PMC8103808 (Journal of medicinal chemistry, 2020).

Assays:
PDIA1 [1] = target: T1, PDIA1 (Homo sapiens, UniProt P07237); test: Glutathione competition in PDI reductase assay; format: biochemical; conditions: 5 mM GSH
PDI [2] = target: T2, PDI (Homo sapiens, UniProt P07237); test: Protein mass spectrometry; format: binding; conditions: 10 μM PDI, 100 μM DTT, 100 μM compound
Outline: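 Recombinant human PDI (10 μM) was incubated with 100 μM test compound and 100 μM DTT for 30 min before injection for Q-TOF intact-protein mass spectrometry to detect covalent adducts.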

U−118 MG cells = test: Colony formation assay with or without BSO pretreatment; format: cell-based, human; conditions: BSO pretreatment 24 h
Outline: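 U-118 MG cells grown in RPMI-1640 with 10% FBS were seeded at 600 cells/well and allowed to attach. Serial dilutions of buthionine sulfoximine were added 24 h later, with pretreatment overnight (24 h per legend), then serial dilutions of test compound. Cells were cultured 10–14 days until colonies formed, stained 1 h with crystal violet/formaldehyde/methanol, washed with water and imaged.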

PDIA1 [3] = target: T1, PDIA1; test: PDI reductase assay; format: biochemical
U−87 MG cells = test: MTT growth inhibition assay in U-87 MG cells; format: cell-based; conditions: Homo sapiens, read-out: MTT (% inhibition at 30 μM)
Outline: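 Cells were grown at 37 °C, 5% CO₂ in 10% FBS medium: DMEM for U-87 MG, RPMI-1640 for A-172. Duplicate wells of 3000–5000 cells were attached overnight, then exposed to 30 μM test compound for 72 h. MTT (3 mg/mL) was added for 4 h at 37 °C and formazan dissolved in DMSO before reading A570. Inhibition (%) = [1−(At−Ab)/(Ac−Ab)]×100.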

PDI [4] = target: T2, PDI; test: Reversibility; format: biochemical; conditions: for PDI activity recovery after dilution: compound concentrations 10 times that of the protein
PDIA2 = target: T3, PDIA2 (Homo sapiens, UniProt Q13087); test: PDI reductase assay with PDIA2; format: biochemical
T3 sequence (Q13087 22-525): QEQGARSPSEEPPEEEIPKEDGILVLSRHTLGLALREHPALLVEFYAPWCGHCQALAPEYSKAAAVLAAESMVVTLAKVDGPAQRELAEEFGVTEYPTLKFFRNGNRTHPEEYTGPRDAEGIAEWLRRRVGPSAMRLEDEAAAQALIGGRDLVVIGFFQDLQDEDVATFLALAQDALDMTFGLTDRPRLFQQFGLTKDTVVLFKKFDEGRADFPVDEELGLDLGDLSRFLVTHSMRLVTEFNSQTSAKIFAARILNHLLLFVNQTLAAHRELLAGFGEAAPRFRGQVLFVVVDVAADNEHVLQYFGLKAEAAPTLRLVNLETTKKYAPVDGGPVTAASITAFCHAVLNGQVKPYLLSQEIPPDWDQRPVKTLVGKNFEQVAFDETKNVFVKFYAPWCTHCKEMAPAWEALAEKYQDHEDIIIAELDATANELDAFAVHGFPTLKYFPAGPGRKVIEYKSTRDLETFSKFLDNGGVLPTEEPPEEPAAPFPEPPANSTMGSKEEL

PDI b′ domain = PDI b′ domain (Homo sapiens, UniProt P07237); test: ANS spectral scan; format: binding; conditions: 5 μM PDI, 100 μM compound
Chain of PDI b′ domain (P07237 18-508): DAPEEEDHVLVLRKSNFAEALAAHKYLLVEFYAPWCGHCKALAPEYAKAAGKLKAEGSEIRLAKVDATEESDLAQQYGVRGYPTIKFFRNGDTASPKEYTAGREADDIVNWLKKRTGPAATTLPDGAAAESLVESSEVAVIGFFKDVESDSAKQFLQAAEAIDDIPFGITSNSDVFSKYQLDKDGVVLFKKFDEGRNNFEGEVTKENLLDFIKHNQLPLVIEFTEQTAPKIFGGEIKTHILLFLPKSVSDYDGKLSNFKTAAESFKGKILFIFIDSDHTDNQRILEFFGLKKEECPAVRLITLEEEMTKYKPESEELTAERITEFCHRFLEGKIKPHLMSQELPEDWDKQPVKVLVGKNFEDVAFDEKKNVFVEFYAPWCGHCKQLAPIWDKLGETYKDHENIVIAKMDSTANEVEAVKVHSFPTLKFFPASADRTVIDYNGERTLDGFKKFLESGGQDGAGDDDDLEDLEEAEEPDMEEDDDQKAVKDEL
Outline: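 Recombinant N-terminally His-tagged human PDI, expressed in E. coli BL21(DE3) and Ni-NTA purified, at 5 μM with 100 μM test compound or matching DMSO in TBS for 1 h at 37 °C. ANS then added and incubated 20 min at 25 °C in the dark. Fluorescence spectrum recorded at Ex 370 nm, Em 400–700 nm.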

PDI H256A mutant = PDI H256A mutant (Homo sapiens, UniProt P07237, H256A); test: PDI reductase assay with H256A mutant; format: biochemical; conditions: Histidine 256 in b′ domain mutated to alanine
Chain of PDI H256A mutant (P07237 18-508 H256A): as the sequence (P07237 18-508) above, with H239A counted along it
Outline: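 H256A PDI was made by site-directed mutagenesis, expressed in BL21(DE3) and purified like wild type. Enzyme (0.4 μM or 50 nM) was preincubated with test compound for 1 h at 37 °C in 100 mM sodium phosphate, 2 mM EDTA, 8 μM DTT, pH 7.0. DTT (500 μM; 125 μM for 50 nM enzyme) and 130 μM bovine insulin were added, and reduction proceeded at room temperature. Insulin B-chain aggregation was read at 620 nm, and activity calculated from ΔOD over 60 min (180 min for 50 nM).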

PDI [5] = target: T2, PDI; test: Thermal shift assay; format: binding; conditions: oxidized PDI; 100 μM compound
serum albumin = serum albumin (Bos taurus, UniProt P02769); test: Gel-based binding in cell-free medium with fetal bovine serum; conditions: cell-free medium supplemented with fetal bovine serum
Chain of serum albumin (P02769 25-607): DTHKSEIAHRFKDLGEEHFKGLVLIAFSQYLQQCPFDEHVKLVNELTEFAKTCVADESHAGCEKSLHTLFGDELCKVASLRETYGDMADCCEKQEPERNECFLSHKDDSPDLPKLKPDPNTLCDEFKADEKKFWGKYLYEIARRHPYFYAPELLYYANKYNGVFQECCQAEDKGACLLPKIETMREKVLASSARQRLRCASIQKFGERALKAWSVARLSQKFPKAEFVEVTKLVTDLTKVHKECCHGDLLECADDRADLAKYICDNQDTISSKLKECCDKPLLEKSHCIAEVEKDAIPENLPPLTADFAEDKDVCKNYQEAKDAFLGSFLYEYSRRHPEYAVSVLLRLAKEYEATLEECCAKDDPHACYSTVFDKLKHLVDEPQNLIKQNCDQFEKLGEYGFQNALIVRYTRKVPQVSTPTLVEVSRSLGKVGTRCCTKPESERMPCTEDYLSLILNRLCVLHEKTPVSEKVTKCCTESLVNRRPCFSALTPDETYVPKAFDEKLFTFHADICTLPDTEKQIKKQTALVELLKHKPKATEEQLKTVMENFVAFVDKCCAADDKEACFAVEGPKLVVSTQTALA
Outline: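 Cell-free DMEM, with 10% FBS added, was incubated overnight at 37 °C with 20 μM BODIPY-labelled test compound. Binding to serum albumin was assessed by in-gel imaging of the labelled protein.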

PDI [6] = target: T2, PDI; test: kinact/KI determination in PDI reductase assay with reduced PDI; format: biochemical

T1 sequence (P07237 18-508): as the sequence (P07237 18-508) above
T2 sequence (P07237 18-508): as above

## Oc1c(C(c2ccc(F)cc2)N2CCNCC2)ccc2cncnc12 (stereo not drawn) [5d, 7-((4-Fluorophenyl)(piperazin-1-yl)methyl)quinazolin-8-ol]
PDIA1 [1]
  PDI inhibition in the presence of competing glutathione: maintained potency
PDI [2]
  covalent binding to PDI by mass spectrometry: bound to PDI
U−118 MG cells
  potency in colony formation assay, dependence on BSO: more sensitive to BSO addition

## Oc1cc2c(cc1C(c1ccc(F)cc1)N1CCCCC1)NCC2 (stereo not drawn) [6d, 6-((4-Fluorophenyl)(piperidin-1-yl)methyl)indolin-5-ol]
PDIA1 [3]
  PDI inhibition in the PDI reductase assay (in words): moderate loss of activity
U−87 MG cells
  inhibition at 30 µM: 0%

## COc1cccc(C(c2cc3c(cc2O)OCO3)N2CCOCC2)c1OC (stereo not drawn) [6a, 6-((2,3-Dimethoxyphenyl)(morpholino)methyl)benzo[d][1,3]dioxol-5-ol]
PDI [2]
  covalent binding to PDI by mass spectrometry: bound reduced PDI at three sites
PDI [4]
  PDI activity recovery after dilution: too active at this ratio

## O=c1c(O[C@@H]2O[C@H](CO)[C@@H](O)[C@H](O)[C@H]2O)c(-c2ccc(O)c(O)c2)oc2cc(O)cc(O)c12 [isoquercetin, reference compound]
PDIA1 [1]
  PDI inhibition in the presence of competing glutathione: remained active

## CN(C)c1ccc(C(Nc2ncccn2)c2cc3c(cc2O)OCO3)cc1 (stereo not drawn) [compound 14, 6-((4-(Dimethylamino)phenyl)(pyrimidin-2-ylamino)methyl)benzo[d][1,3]dioxol-5-ol]
PDIA1 [1]
  PDI inhibition in the presence of competing glutathione: maintained potency

## Oc1c(C(Nc2ccccn2)c2ccc(Cl)cc2)ccc2cccnc12 (stereo not drawn) [CD343]
PDIA2
  inhibition of PDIA2 activity: inhibited activity of PDIA2
PDI b′ domain
  competition with ANS fluorescence: did not lower the fluorescence of ANS
PDI H256A mutant
  activity against H256A mutant PDI: retained their activity
PDI [4]; 50 μM compound with 40 μM PDI, 3 h at room temperature
  PDI activity recovery after 100-fold dilution: did not maintain the characteristics of the high concentration of inhibitor after dilution
PDI [4]
  PDI activity recovery after dilution: too active at this ratio
PDI [5]
  stabilization of PDI to thermal degradation: did not stabilize PDI to thermal degradation

## N#Cc1cccc(/C=C/C(=O)c2ccc(O)cc2)c1 [BAP2, reference compound]
PDIA1 [1]
  PDI inhibition in the presence of competing glutathione: remained active

## CC1=CC(C)=[N+]2C1=C(c1ccc(NC(=O)c3ccc(C(c4cc5c(cc4O)OCO5)N4CCCCC4)cc3)cc1)c1c(C)cc(C)n1[B-]2(F)F (stereo not drawn) [compound 15, N-(4-(5,5-Difluoro-1,3,7,9-tetramethyl-5H-4λ^4,5λ^4-dipyrrolo[1,2-c:2’,1’-f][1,3,2]diazaborinin-10-yl)phenyl)-4-((6-hydroxybenzo[d][1,3]dioxol-5-yl)(piperidin-1-yl)methyl)benzamide]
Serum albumin
  binding to serum albumin: bound to serum albumin
PDIA1 [3]
  PDI inhibition in the PDI reductase assay (in words): did not inhibit PDI activity

## COC(=O)C1(C)c2[nH]c3ccccc3c2CCN1C(=O)CCl (stereo not drawn) [16F16]
PDI [6]
  kinact/KI: 170 M⁻¹ s⁻¹

## Oc1c(C(c2ccc(F)cc2)N2CCN(C(c3ccc(F)cc3)c3ccc4cncnc4c3O)CC2)ccc2cncnc12 (stereo not drawn) [5d dimer]
PDIA1 [1]
  PDI inhibition in the presence of competing glutathione: less sensitive to glutathione competition than the monomer
PDI [2]
  covalent binding to PDI by mass spectrometry: bound to PDI
U−118 MG cells
  potency in colony formation assay, dependence on BSO: more potent and its potency was not dependent on BSO addition

## C#CC(=O)N(c1ccc(OC)cc1OC)C(C(=O)NCC(=O)OCC)c1cccs1 (stereo not drawn) [PACMA31, reference compound]
PDI [6]
  kinact/KI: 200 M⁻¹ s⁻¹
PDI [5]
  stabilization of PDI to thermal degradation: did not stabilize PDI to thermal degradation
